Dynein transport – inhibitors of GR-EGFP nuclear translocation, primary screen, dynein cargo transport inhibitor project, imaging, high-content, 3617.4 mouse cells; 0.47% of 220,000 active; test concentration mostly 20 µM; stimulated with dexamethasone, 1 µM; active compounds read low; AID 1381, 2008; z-score, hits read low;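 active = plate z-score of nuclear minus cytoplasmic receptor signal below a set negative limit, without overly bright fluorescence or cell loss, cut at about -3.5 in these data, passing the limit was not always enough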;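 also: z-score of nuclear minus cytoplasmic ring GR-EGFP intensity difference per well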
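Buffer or medium: tetracycline-free induction medium containing charcoal-stripped FBS / Reagent: dexamethasone agonist, 1.0 µM final, for 30 min / Technique: automated 10x imaging of fixed Hoechst-stained cells / Times: induction 48 h, compound 1 h, agonist 30 min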
S1P3 antagonist – S1P3 receptor antagonists, primary screen, cell-based; CHO S1P3 NFAT-BLA reporter, FRET fluorescence, antagonist mode; inhibition, % at 4.98 µM; 0.27% of 170,000 active; AID 485, 2006;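 active = inhibition above the plate cutoff, the mean inhibition of test wells on that plate plus 3 SD, cut at about 28% in these data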;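 also: cells challenged with S1P at its EC80 of 0.8 µM; blue over green emission ratio from cleaved BLA substrate after 4 h stimulation; 0% = S1P-stimulated wells and 100% = unstimulated DMSO-only wells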
Target sequence (Q99500 whole entry, looked up): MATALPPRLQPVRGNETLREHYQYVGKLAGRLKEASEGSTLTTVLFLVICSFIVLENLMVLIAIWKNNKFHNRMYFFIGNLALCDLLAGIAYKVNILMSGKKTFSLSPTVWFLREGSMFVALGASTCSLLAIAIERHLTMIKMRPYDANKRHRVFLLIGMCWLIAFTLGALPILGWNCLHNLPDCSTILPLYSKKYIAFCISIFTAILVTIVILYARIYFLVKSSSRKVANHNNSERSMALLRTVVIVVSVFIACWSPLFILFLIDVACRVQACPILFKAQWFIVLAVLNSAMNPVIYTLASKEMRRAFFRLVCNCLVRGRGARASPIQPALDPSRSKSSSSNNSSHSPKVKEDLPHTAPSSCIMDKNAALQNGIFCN
TbHK1 inh – Trypanosoma brucei hexokinase 1 inhibitors, primary screen, biochemical, G6PDH-coupled NADH absorbance, MLSCN library. AID 1430, 2008. inhibition, % at 10 µM. hexokinase 1 [Trypanosoma brucei]. 0.11% of 220,000 active. recombinant TbHK1, G6PDH-coupled NADH A340;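 active = inhibition of 50% or more in the single-dose primary screen; inactive = inhibition below 50%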
S1P4 agonist – S1P4 receptor agonists, primary screen, cell-based; Sphingosine 1-phosphate receptor 4 (Homo sapiens), O95977; S1P4-expressing cell line, agonist reporter assay; activation, % at 4.98 µM; 0.35% of 220,000 active; AID 1509, 2009; in the data active = activation above about 11%;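 also: 0% = DMSO vehicle and 100% = reference agonist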
Calb biofilm kill – clotrimazole potentiators killing C. albicans biofilm, primary screen, 4-compound mixtures. C. albicans biofilm persisters + clotrimazole, fluorescence viability; primary screen in compound mixtures of four per well. inhibition, % at 7.6 µM. 0.02% of 120,000 active;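 active = inhibition above 30.3% in the primary screen of four-compound pools, then above 30% when the compound was retested; inconclusive = passed the primary limit but could not be retested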;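 also: compounds exposed to preformed 24 h biofilms for 48 h; 0% = untreated biofilm control and 100% = clotrimazole plus chlorhexidine kill blank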
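System: C. albicans CAF4-2 wild-type biofilms; Medium: RPMI/MOPS medium, pH 7.0; Reagent: Clotrimazole, 50 µg/mL; Times: biofilm formation 24 h, compound exposure 48 h, 37 °C; Detection: 2-h Alamar Blue fluorescence, 535/590 nm excitation/emission; Evaluation: percent inhibition of biofilm viability.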
S1P4 antagonist – S1P4 receptor antagonists, primary screen, cell-based; 0.26% of 220,000 active; inhibition, % at 4.98 µM; Sphingosine 1-phosphate receptor 4 (Homo sapiens), O95977; S1P4-expressing cells, antagonist mode, reporter read-out; in the data active = inhibition above about 29%;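 also: 0% = wells stimulated with agonist and 100% = vehicle wells without agonist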
Dynein confirm – dynein cargo transport inhibitors, GR-EGFP translocation, confirmation, imaging, high-content imaging, GR-EGFP cells; shares compounds with Dynein transport; 3617.4 GR-EGFP nuclear translocation imaging, dexamethasone-induced; calls only at 20 µM; 69% of 1,000 active;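 active = inhibition of receptor movement into the nucleus at or above a set limit in both runs, with normal cell brightness and cell count; inconclusive = limit reached in only one run, brightness and count normal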;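 also: dexamethasone at 1 µM final in well for 30 min; nuclear minus cytoplasmic GR-EGFP mean intensity difference in channel 2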
G6PDH ctr – Leuconostoc G6PDH inhibition, confirmation, counter-screen for TbHK1 inhibitor project, biochemical, DPI cherry-picked compounds, single concentration; shares compounds with TbHK1 inh; purified G6PDH, NADH absorbance, 1 h; inhibition, % at 10 µM; AID 2516, 2010; 7% of 210 active;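 active = at least 50% inhibition in the glucose-6-phosphate dehydrogenase coupled counterscreen; inconclusive = no clear call, values can overlap the other calls; inactive = inhibition below 50%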
TbHK1 confirm – TbHK1 inhibitor retest, confirmation, biochemical, DPI cherry-picked primary actives; shares compounds with TbHK1 inh; recombinant TbHK1, G6PDH-coupled NADH A340 absorbance; inhibition, % at 10 µM; 10% of 210 active;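 active = inhibition of at least 50% in both of the two screening runs; inconclusive = at least 50% in one run, below 50% in the other; inactive = inhibition below 50% in both runs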;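 also: 0% and 100% set by the maximum and minimum signal control wells on each plate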
S1P4 antag cf – S1P4 receptor antagonists, human, confirmation, cell-based; inhibition, % at 4.98 µM; shares compounds with S1P4 antagonist; 71% of 520 active; S1P4-expressing cell line, antagonist mode, reporter read-out; in the data active = inhibition above about 30%
S1P1 antagonist – S1P1 receptor antagonists, human, counter-screen for S1P4 antagonist project, cell-based; cell-based S1P1 antagonist counterscreen, inhibition; shares compounds with S1P4 antagonist; 37% of 520 active; inhibition, % at 4.98 µM; in the data active = inhibition above about 40%;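 also: receptor stimulated with S1P near its EC80; 0% = agonist stimulated wells and 100% = vehicle only wells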
Target sequence (P21453 whole entry, looked up): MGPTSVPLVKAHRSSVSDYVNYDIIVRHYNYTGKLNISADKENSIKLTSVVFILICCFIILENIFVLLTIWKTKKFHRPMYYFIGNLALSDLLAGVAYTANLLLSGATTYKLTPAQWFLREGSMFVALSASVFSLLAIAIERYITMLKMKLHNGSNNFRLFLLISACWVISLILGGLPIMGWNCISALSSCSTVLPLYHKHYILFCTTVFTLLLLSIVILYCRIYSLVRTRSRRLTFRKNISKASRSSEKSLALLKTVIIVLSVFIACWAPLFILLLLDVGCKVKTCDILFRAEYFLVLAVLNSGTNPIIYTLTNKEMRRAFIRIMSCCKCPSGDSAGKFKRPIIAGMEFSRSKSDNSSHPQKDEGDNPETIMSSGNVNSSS
Active calls of the source: *; i = inactive; u = inconclusive; x = no result given; + = active, no number. Most compounds without a hit are left out; they make up all but 1.3% or so of the library.

SMILES	Dynein transport	S1P3 antagonist	TbHK1 inh	S1P4 agonist	Calb biofilm kill	S1P4 antagonist	Dynein confirm	S1P4 antag cf	S1P1 antagonist	others
CCCC(=O)N1CCN(c2ccc(NC(=O)c3ccc([N+](=O)[O-])o3)cc2Cl)CC1	-4.7*	6	-11	0	-10	87*	+	99*	49*
O=C(CCl)Nc1cc(SCC(O)CO)cc([N+](=O)[O-])c1 (stereo not given)	-5.9*	-5	-3	0	-13	39*	+	112*	102*
Cc1ccc(/C=C/C(=O)Nc2ccc([N+](=O)[O-])cc2)o1	-1	x	-17	0	x	-7	x	x	x
CC1(C)CC(=O)C(C(=O)/C=C/c2ccco2)C(=O)C1	1.1	-7	-18	0	18	-13	x	x	x
NC(=O)c1cc2ccccc2oc1=NCc1ccccc1	-0.37	x	-14	-1	x	2	x	x	x
O=C1N/C(=C/c2ccc(N3CCOCC3)o2)C(=O)N1c1cccc(Cl)c1	-4.1	-15	-6	0	15	-4	i	x	x
COC(=O)c1ccc(Oc2ccc(C(C)(C)C)cc2)c([N+](=O)[O-])c1	0.96	x	0	0	x	-12	x	x	x
COC(=O)c1cc(=O)n(Cc2ccc(F)cc2)c(=NCc2ccc(F)cc2)s1	-3	12	-10	1	13	-15	x	x	x
O=C(/C=C/c1cccc([N+](=O)[O-])c1)NC(=S)Nc1ccccc1C(=O)O	-3.5*	-2	-12	-1	15	4	+	x	x
COc1ccccc1NS(=O)(=O)c1cc([N+](=O)[O-])ccc1N/N=C/c1c(C)[nH]c2ccccc12	-4.9	x	-12	1	x	-3	i	x	x
COC(=O)c1ccc2c(c1)C(C)(C)C(/C=C/c1ccc(O)cc1)=[N+]2C	-3.6*	x	-3	-1	x	42*	u	120*	157*
CCOc1ccccc1NC(=O)C(=O)N/N=C/c1cc(Br)ccc1O	-0.82	-5	-4	1	5	-1	x	x	x
O=C1ON=C(c2ccccc2)/C1=C/c1ccc(-c2ccccc2[N+](=O)[O-])o1	-5.9*	-11	29	-1	5	-7	+	x	x
Cc1cccc(NC(=O)CN2C(=O)N/C(=C/c3ccc(C)s3)C2=O)c1	-4.5	-14	-28	1	16	-7	u	x	x
S=c1sc2c(Cl)ncnc2n1-c1ccccc1	-4*	-9	-41	-1	16	32*	+	121*	86*
CC(C)(C)C(=O)Cn1ncc(Cl)c(Cl)c1=O	-6.1*	-1	1	-1	16	53*	+	78*	24
Cc1ccc(NC(=O)CN(C)C(=O)Cn2ncc(Cl)c(Cl)c2=O)cc1	-6.3*	5	4	1	8	82*	+	106*	79*
CCN1/C(=C/C=C/c2oc3ccc4ccccc4c3[n+]2CC)Oc2ccc3ccccc3c21	-7.1*	7	100*	0	24	3	+	x	x	G6PDH ctr=132*;TbHK1 confirm=85*
Clc1ccccc1OCc1nnc(-c2ccccc2Br)o1	-0.85	-15	6	1	x	-7	x	x	x
COc1ccccc1C(=O)Oc1ccccc1C(=O)Nc1ccccc1	-1.5	-16	-4	0	-1	-4	x	x	x
CCN1C(=O)/C(=c2\sc3nc(=O)c(Cc4ccccc4)nn3c2=O)c2ccccc21	-0.6	-6	-19	1	20	-6	x	x	x
COC(CNC(=O)c1ccc2c3c(onc13)-c1ccccc1C2=O)OC	-4.9*	-3	-10	6	0	37*	+	114*	22
COc1ccc(CS(=O)(=O)/C(Cl)=C(/Cl)C(=O)Nc2ccc(OC)nc2)cc1	-4.6	x	-3	1	x	80*	+	119*	85*
Cc1ccc(C(=O)NC(C#N)=C(Cl)Cl)cc1	-4.3*	-10	2	1	8	60*	+	110*	28
CCn1c(Cl)c(C=O)s/c1=N\S(=O)(=O)c1ccccc1	-7*	18	-28	-3	-2	88*	+	120*	119*
SMILES	Dynein transport	S1P3 antagonist	TbHK1 inh	S1P4 agonist	Calb biofilm kill	S1P4 antagonist	Dynein confirm	S1P4 antag cf	S1P1 antagonist	others
C/C(Cl)=C\Cn1c(NCCc2ccccc2)nc2c1c(=O)n(C)c(=O)n2C	0.31	6	-3	1	x	2	x	x	x
O=C(COC(=O)c1ccc2c(=O)n3c(nc2c1)CCC3)NC1CCS(=O)(=O)C1 (stereo not given)	0.17	-5	-10	-1	10	-18	x	x	x
CCCCn1c(=O)[nH]c2nc3cc(N)ccc3nc2c1=O	0.7	11	3	2	5	-13	x	x	x
Cc1c(Cl)c([N+](=O)[O-])nn1Cc1ccc(C(=O)Nc2ccc(Cl)cn2)o1	0.088	-8	1	0	11	-17	x	x	x
CCCS(=O)(=O)c1nnnn1-c1cccc(OC)c1	-5.5*	-17	0	-2	x	38*	+	111*	23
Cc1cc(N2CCCC2)c(F)cc1/C=C\[N+](=O)[O-]	-3.9	7	2	1	-13	6	+	x	x
Cc1nnc(NC(=O)c2sc3nc(-c4cccs4)cc(C(F)(F)F)c3c2N)s1	-6.1	x	-20	2	x	-11	i	x	x
O=C1/C(=C/c2cccnc2)CCc2c1[nH]c1ccccc21	-0.56	8	-22	3	7	-24	x	x	x
CNC(=O)CN(c1cc(OCCOC)c(Cl)cc1Cl)S(=O)(=O)c1ccc(OC)cc1	-0.31	5	-1	1	98	-17	x	x	x
